Data published in ChEMBL document CHEMBL4819008, “Design, synthesis, and evaluation of "dual-site"-binding diarylpyrimidines targeting both NNIBP and the NNRTI adjacent site of the HIV-1 reverse transcriptase” (Eur J Med Chem, 2021).

How the values were obtained:
[1] = system: Human immunodeficiency virus 1; assay: Antiviral activity against wild type HIV1 NL4-3 infected in human TZM-bl cells assessed as reduction in viral infection measured after 1 day by luciferase reporter gene assay based luminiscence assay; type: functional, organism-based; conditions: Human immunodeficiency virus 1, NL4-3, TZM-bl, 24 h
Outline: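 TZM-bl cells got a single-round infection with 800 TCID50 of NL4-3 at various compound concentrations, top concentration 100 ng/mL. Luminescence was read 1 day post-infection. EC50 is the concentration giving a 50% decrease in luciferase RLU versus control wells, determined in at least triplicate.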

[2] = Cytotoxicity against human TZM-bl cells assessed as reduction in cell viability measured after 1 day by CytoTox-Glo assay; type: cell-based
Outline: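 TZM-bl cells were cultured 1 day with various compound concentrations, in parallel with the antiviral assay, top concentration 100 ng/mL. Viable cells were measured by CytoTox-Glo. CC50 is the concentration causing a 50% reduction in cell viability.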

[3] = Selectivity index, ratio of CC50 for human TZM-bl cells to EC50 for wild type HIV1 NL4-3 infected in human TZM-bl cells; type: toxicity, cell-based; conditions: read-out: Ratio CC50/EC50
Outline: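 Selectivity index is CC50/EC50, with both values from the TZM-bl assays: NL4-3 single-round luciferase infection and CytoTox-Glo viability, each over 1 day.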

[4] = Cytotoxicity against human MT4 cells assessed as reduction in cell viability measured after 5 days by MTT assay; type: cell-based; conditions: time 5 day
Outline: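 Mock-infected MT-4 cells (6 × 10^5 cells/mL) were run in parallel with the infected wells, under serial 5-fold compound dilutions in triplicate. MTT viability was read after 5 days and the median OD of three wells used. CC50 is the concentration that reduced OD540 of the mock-infected cells by 50%.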

[5] = system: Human immunodeficiency virus 1; assay: Antiviral activity against HIV-1 harboring reverse transcriptase Y181C mutant infected in human MT4 cells assessed as inhibition of virus induced cytopathic effect measured after 5 days by MTT assay; type: functional, organism-based; conditions: Human immunodeficiency virus 1, MT4, 120 h
Outline: (§1)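 MT-4 cells, exponentially growing, resuspended at 6 × 10^5 cells/mL and infected with the mutant HIV-1 stock at 100–300 CCID50. Compounds were added as 5-fold serial dilutions, in triplicate wells, alongside mock-infected wells. After 5 days, viability was read by MTT reduction at 540 and 690 nm using the median OD of three wells. EC50 is the concentration giving 50% protection from viral cytopathogenicity.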

[6] = system: Human immunodeficiency virus 1; assay: Antiviral activity against HIV-1 harboring reverse transcriptase L100I mutant infected in human MT4 cells assessed as inhibition of virus induced cytopathic effect measured after 5 days by MTT assay; type: functional, organism-based; conditions: Human immunodeficiency virus 1, MT4, 120 h; outline: as §1
[7] = system: Human immunodeficiency virus 1; assay: Antiviral activity against HIV-1 harboring reverse transcriptase K103N mutant infected in human MT4 cells assessed as inhibition of virus induced cytopathic effect measured after 5 days by MTT assay; type: functional, organism-based; conditions: Human immunodeficiency virus 1, MT4, 120 h; outline: as §1
[8] = system: Human immunodeficiency virus 1; assay: Antiviral activity against HIV-1 harboring reverse transcriptase F227L/V106A mutant infected in human MT4 cells assessed as inhibition of virus induced cytopathic effect measured after 5 days by MTT assay; type: functional, organism-based; conditions: Human immunodeficiency virus 1, MT4, 120 h; outline: as §1
[9] = Selectivity index, ratio of CC50 for human MT4 cells to EC50 for wild type HIV-1 3B infected in human MT4 cells; type: toxicity, cell-based; conditions: read-out: Ratio CC50/EC50
[10] = system: Human immunodeficiency virus 1; assay: Antiviral activity against HIV-1 harboring reverse transcriptase E138K mutant infected in human MT4 cells assessed as inhibition of virus induced cytopathic effect measured after 5 days by MTT assay; type: functional, organism-based; conditions: Human immunodeficiency virus 1, MT4, 120 h; outline: as §1
[11] = system: Human immunodeficiency virus 1; assay: Antiviral activity against HIV-1 harboring reverse transcriptase RES056 mutant infected in human MT4 cells assessed as inhibition of virus induced cytopathic effect measured after 5 days by MTT assay; type: functional, organism-based; conditions: Human immunodeficiency virus 1, MT4, 120 h; outline: as §1
[12] = system: Human immunodeficiency virus 1; assay: Antiviral activity against HIV-1 harboring reverse transcriptase Y188L mutant infected in human MT4 cells assessed as inhibition of virus induced cytopathic effect measured after 5 days by MTT assay; type: functional, organism-based; conditions: Human immunodeficiency virus 1, MT4, 120 h; outline: as §1
[13] = system: Human immunodeficiency virus 1; assay: Antiviral activity against wild type HIV-1 3B infected in human MT4 cells assessed as inhibition of virus-induced cytopathic effect measured after 5 days by MTT assay; type: functional, organism-based; conditions: Human immunodeficiency virus 1, 3B, MT4, 120 h
Outline: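 MT-4 cells at 6 × 10^5 cells/mL were infected with virus stock at 100–300 CCID50 in the presence of serial 5-fold compound dilutions, in triplicate wells. Viability was read by MTT reduction 5 days after infection, with absorbance at 540 and 690 nm and the median OD of three wells used. EC50 is the concentration giving 50% protection from viral cytopathicity.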

[14] = Antiviral activity against HIV-2 ROD infected in human MT4 cells assessed as protection against virus-induced cytopathic effect measured after 5 days by MTT assay; conditions: Human immunodeficiency virus 2, ISOLATE ROD, MT4, 120 h

Cc1cc(C#N)cc(C)c1Oc1nc(Nc2ccc(C#N)cc2)ncc1/C=C/C(=O)NC1CCN(C(=O)C(F)(F)F)CC1
EC50 [1]: > 0.17 µM | CC50 at 24 h [2]: > 0.17 µM | selectivity ratio [3]: > 1

Cc1cc(C#N)cc(C)c1Oc1nc(Nc2ccc(C#N)cc2)ncc1/C=C/C(=O)N1CCN(C=O)CC1
EC50 [1]: 0.0493 µM | CC50 at 24 h [2]: > 0.197 µM | selectivity ratio [3]: > 4

Cc1cc(C#N)cc(C)c1Oc1nc(Nc2ccc(C#N)cc2)ncc1/C=C/C(=O)NC1CCN(S(C)(=O)=O)C1 (stereo unspecified)
EC50 [1]: 0.0147 µM | CC50 at 24 h [2]: > 0.179 µM | selectivity ratio [3]: > 12

Cc1ccnc2c1NC(=O)c1cccnc1N2C1CC1 [NEVIRAPINE]
CC50 at 120 h [4]: > 9.5 µM | EC50 [5]: 2.33 µM | EC50 [6]: 0.373 µM | EC50 [7]: 1.47 µM | EC50 [8]: 2.73 µM | selectivity ratio [9]: > 113 | EC50 [10]: 0.0728 µM | EC50 [1]: 0.281 µM | EC50 [11]: 6.75 µM | CC50 at 24 h [2]: > 15 µM | EC50 [12]: 3.39 µM | selectivity ratio [3]: > 53

Cc1cc(C#N)cc(C)c1Oc1nc(Nc2ccc(C#N)cc2)ncc1/C=C/C(=O)N1CCOCC1
EC50 [1]: 0.02 µM | CC50 at 24 h [2]: > 0.208 µM | selectivity ratio [3]: > 10

O=C1Nc2ccc(Cl)cc2[C@@](C#CC2CC2)(C(F)(F)F)O1 [EFAVIRENZ]
CC50 at 120 h [4]: > 6.3 µM | EC50 [5]: 0.0052 µM | EC50 [6]: 0.0308 µM | EC50 [7]: 0.0637 µM | EC50 [8]: 0.169 µM | selectivity ratio [9]: > 2570 | EC50 [10]: 0.0057 µM | EC50 [13]: 0.0025 µM | EC50 [1]: 0.0052 µM | EC50 [11]: 0.273 µM | CC50 at 24 h [2]: > 6.3 µM | EC50 [12]: 0.148 µM | selectivity ratio [3]: > 1210

Cc1cc(C#N)cc(C)c1Oc1nc(Nc2ccc(C#N)cc2)ncc1/C=C/C(=O)N1CCN(S(C)(=O)=O)CC1
EC50 [1]: 0.0138 µM | CC50 at 24 h [2]: > 0.179 µM | selectivity ratio [3]: > 13

Cc1cc(C#N)cc(C)c1Oc1nc(Nc2ccc(C#N)cc2)ncc1/C=C/C(=O)NCCOCCO
CC50 at 120 h [4]: 61.8 µM | EC50 [5]: 0.197 µM | EC50 [6]: 0.227 µM | EC50 [7]: 0.0503 µM | EC50 [8]: 0.318 µM | selectivity ratio [9]: 2280 | EC50 [10]: 0.0471 µM | EC50 [13]: 0.0271 µM | EC50 [1]: 0.00481 µM | EC50 [11]: 1.05 µM | CC50 at 24 h [2]: > 0.2 µM | EC50 [12]: 0.146 µM | EC50 [14]: > 61.8 µM | selectivity ratio [3]: > 42

Cc1cc(C#N)cc(C)c1Oc1nc(Nc2ccc(C#N)cc2)ncc1/C=C/C(=O)NCCc1c[nH]c2ccccc12
EC50 [1]: 0.0813 µM | CC50 at 24 h [2]: > 0.18 µM | selectivity ratio [3]: > 2

Cc1cc(C#N)cc(C)c1Oc1nc(Nc2ccc(C#N)cc2)ncc1/C=C/C(N)=O
EC50 [1]: 0.00536 µM | CC50 at 24 h [2]: > 0.243 µM | selectivity ratio [3]: > 45

Cc1cc(C#N)cc(C)c1Oc1nc(Nc2ccc(C#N)cc2)ncc1/C=C/C(=O)NC1CC1
EC50 [1]: 0.0051 µM | CC50 at 24 h [2]: > 0.221 µM | selectivity ratio [3]: > 44

Cc1cc(C#N)cc(C)c1Oc1nc(Nc2ccc(C#N)cc2)nc(N)c1Br [ETRAVIRINE]
CC50 at 120 h [4]: > 4.6 µM | EC50 [6]: 0.0102 µM | EC50 [7]: 0.0023 µM | EC50 [8]: 0.0082 µM | EC50 [1]: 0.00145 µM | EC50 [11]: 0.0602 µM | CC50 at 24 h [2]: > 0.229 µM | EC50 [12]: 0.0155 µM
